Reference: ChEMBL document CHEMBL2203264, “Optimization of imidazo[4,5-b]pyridine-based kinase inhibitors: identification of a dual FLT3/Aurora kinase inhibitor as an orally bioavailable preclinical development candidate for the treatment of acute myeloid leukemia” (J Med Chem, 2012)
Calls of active or inactive are those of the source. The rule behind the calls is not given here.

What was measured:
[1] = biological target: Tyrosine-protein kinase JAK2 (Homo sapiens) (UniProt O60674); assay: Inhibition of JAK2 at 1 uM
Summary of the method: (§1)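 KINOMEScan competition-binding panel of 442 kinases (386 nonmutant) tested at 1 μM. Binding is read as percent of control ligand competition; <10% of control counts as a hit for the S(10) score.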

[2] = biological target: Vascular endothelial growth factor receptor 1 (Homo sapiens) (UniProt P17948); assay: Inhibition of FLT1 at 1 uM; summary of the method: as §1
MV4-11 [3] = assay: Antitumor activity against human MV4-11 cells xenografted in CrTacNCr-Fox1(nu) athymic mouse assessed as tumor growth inhibition at 100 mg/kg, po bid administered 10 days post implantation daily for 7 days measured after 11 days; assay type: functional, organism-based; set-up: dose 100 mg/kg
Summary of the method: (§2)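 Female adult athymic nude mice implanted subcutaneously with 10^7 FLT3-ITD-positive MV4-11 cells; treatment started 10 days after implantation, once mean tumor volume was at least 100 mm^3. Oral dosing at 50 or 100 mg/kg (n = 5 per group), twice daily for 7 days, then once daily for a further 4 days. Vehicle: 10% DMSO, 20% PEG 400, 5% Tween 80, 65% water. Tumor volume followed to day 60.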

Mus musculus = assay: Toxicity in CrTacNCr-Fox1(nu) athymic mouse assessed as adverse condition at 50 to 100 mg/kg, po administered 10 days post implantation daily for 7 days; assay type: organism-based; set-up: dose 50-100 mg/kg, route oral; details: in vivo
MV4-11 [4] = assay: Antitumor activity against human MV4-11 cells xenografted in po dosed CrTacNCr-Fox1(nu) athymic mouse assessed as tumor growth inhibition administered 10 days post implantation twice daily for 7 days; assay type: functional, organism-based; summary of the method: as §2
[5] = Lipophilicity, log D of the compound; assay type: physicochemical; details: octanol/water
[6] = Clearance in Sprague-Dawley rat at 5 mg/kg, iv; assay type: ADME, organism-based; set-up: dose 5 mg/kg, route intravenous; details: in vivo
Summary of the method: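 Female Sprague–Dawley rats given 5 mg/kg iv in 10% DMSO, 5% Tween 20, 85% saline, 0.3% 1 M HCl. Serial tail vein bleeds at 15 and 30 min and 2, 4, 6, 24 h; plasma protein-precipitated with methanol with olomoucine internal standard; drug quantified by LC–MS (positive ESI MRM). Clearance given as L/h and mL/min/kg.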

[7] = AUC (infinity) in Balb/C mouse at 5 mg/kg, iv; assay type: ADME, organism-based; set-up: time infinity, dose 5 mg/kg, route intravenous; details: plasma
Summary of the method: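 Female Balb/C mice dosed iv at 5 mg/kg in 10% DMSO, 5% Tween 20 in saline. Mice killed at 5, 15, 30 min and 1, 2, 4, 6, 24 h. Plasma from cardiac blood was methanol-precipitated with olomoucine internal standard, then analysed by LC–MS (positive ESI MRM).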

Cytochrome P450 1A2 = biological target: T1, Cytochrome P450 1A2 (Homo sapiens, UniProt P05177); assay: Inhibition of human liver microsome CYP1A2 by LC-MS-MS analysis
T1 sequence (P05177 whole entry): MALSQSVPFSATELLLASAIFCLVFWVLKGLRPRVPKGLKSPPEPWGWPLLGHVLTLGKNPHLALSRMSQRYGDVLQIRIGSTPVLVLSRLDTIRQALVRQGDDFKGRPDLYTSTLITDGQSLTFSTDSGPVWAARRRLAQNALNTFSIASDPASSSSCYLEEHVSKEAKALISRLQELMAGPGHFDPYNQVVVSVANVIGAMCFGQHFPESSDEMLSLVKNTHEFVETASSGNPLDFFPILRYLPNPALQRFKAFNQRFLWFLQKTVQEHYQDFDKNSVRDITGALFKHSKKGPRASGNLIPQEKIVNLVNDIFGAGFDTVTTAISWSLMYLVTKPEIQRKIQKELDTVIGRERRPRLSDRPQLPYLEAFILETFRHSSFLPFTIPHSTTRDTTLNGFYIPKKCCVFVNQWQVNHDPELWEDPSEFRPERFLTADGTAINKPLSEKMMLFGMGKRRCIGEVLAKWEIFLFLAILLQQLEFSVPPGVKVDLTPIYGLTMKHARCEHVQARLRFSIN

[8] = biological target: Voltage-gated inwardly rectifying potassium channel KCNH2 (Homo sapiens, UniProt Q12809); assay: Inhibition of human ERG by whole-cell voltage clamping
Summary of the method: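 hERG tail current measured by whole-cell voltage clamp (Cyprotex) to obtain an IC50. Single-point screens were a separate high-throughput cell-based electrophysiology assay at 10 μM, with 0.3% DMSO vehicle and 1 μM cisapride as controls.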

[9] = Metabolic stability in human liver microsomes assessed as parent compound metabolism after 30 mins by LC-MS analysis; assay type: ADME, Microsome; details: read-out: Drug metabolism
Summary of the method: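 Test compound at 10 μM with pooled mixed-gender human liver microsomes (1 mg/mL protein), NADPH 1 mM, UDPGA 2.5 mM and MgCl2 3 mM in 10 mM PBS at 37 °C for 0 and 30 min. Controls omit NADPH/UDPGA. Compound remaining measured by LC–MS; reported as percent of parent metabolized at 30 min.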

Sequence of Vascular endothelial growth factor receptor 1 (Homo sapiens) (P17948 whole entry): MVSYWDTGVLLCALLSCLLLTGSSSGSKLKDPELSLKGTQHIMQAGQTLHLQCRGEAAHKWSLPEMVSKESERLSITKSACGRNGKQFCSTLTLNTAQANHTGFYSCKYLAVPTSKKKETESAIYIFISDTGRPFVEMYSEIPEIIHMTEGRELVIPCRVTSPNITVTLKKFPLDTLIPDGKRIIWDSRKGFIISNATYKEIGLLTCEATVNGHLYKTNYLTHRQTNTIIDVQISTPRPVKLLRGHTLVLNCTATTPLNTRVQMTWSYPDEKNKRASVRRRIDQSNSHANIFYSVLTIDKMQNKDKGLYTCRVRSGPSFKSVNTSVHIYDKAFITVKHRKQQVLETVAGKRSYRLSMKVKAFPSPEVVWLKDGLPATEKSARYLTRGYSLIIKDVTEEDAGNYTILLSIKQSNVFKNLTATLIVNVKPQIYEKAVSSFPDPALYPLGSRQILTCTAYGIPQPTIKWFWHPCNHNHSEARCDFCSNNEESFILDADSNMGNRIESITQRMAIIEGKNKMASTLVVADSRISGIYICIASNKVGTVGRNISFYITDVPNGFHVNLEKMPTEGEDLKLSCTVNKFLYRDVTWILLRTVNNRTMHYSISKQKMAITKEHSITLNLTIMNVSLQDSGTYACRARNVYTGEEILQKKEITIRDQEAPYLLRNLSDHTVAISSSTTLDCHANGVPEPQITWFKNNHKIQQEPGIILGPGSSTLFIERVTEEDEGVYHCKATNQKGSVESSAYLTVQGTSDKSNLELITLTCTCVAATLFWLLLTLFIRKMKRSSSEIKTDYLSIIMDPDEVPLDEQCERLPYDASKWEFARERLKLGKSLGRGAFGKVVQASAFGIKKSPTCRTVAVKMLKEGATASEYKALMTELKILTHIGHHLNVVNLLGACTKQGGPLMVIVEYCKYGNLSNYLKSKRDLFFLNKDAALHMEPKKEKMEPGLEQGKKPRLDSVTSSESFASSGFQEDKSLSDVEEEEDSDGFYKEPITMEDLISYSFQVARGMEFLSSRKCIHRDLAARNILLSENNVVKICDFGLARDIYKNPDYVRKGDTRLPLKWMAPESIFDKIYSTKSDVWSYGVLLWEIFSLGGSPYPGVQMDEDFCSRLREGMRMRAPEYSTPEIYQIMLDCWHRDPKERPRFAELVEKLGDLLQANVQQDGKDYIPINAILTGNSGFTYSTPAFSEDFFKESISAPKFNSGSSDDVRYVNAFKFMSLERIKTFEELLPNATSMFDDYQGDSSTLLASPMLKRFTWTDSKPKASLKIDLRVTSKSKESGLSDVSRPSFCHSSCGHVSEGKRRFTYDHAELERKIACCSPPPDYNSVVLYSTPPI
Sequence of Voltage-gated inwardly rectifying potassium channel KCNH2 (Q12809 whole entry): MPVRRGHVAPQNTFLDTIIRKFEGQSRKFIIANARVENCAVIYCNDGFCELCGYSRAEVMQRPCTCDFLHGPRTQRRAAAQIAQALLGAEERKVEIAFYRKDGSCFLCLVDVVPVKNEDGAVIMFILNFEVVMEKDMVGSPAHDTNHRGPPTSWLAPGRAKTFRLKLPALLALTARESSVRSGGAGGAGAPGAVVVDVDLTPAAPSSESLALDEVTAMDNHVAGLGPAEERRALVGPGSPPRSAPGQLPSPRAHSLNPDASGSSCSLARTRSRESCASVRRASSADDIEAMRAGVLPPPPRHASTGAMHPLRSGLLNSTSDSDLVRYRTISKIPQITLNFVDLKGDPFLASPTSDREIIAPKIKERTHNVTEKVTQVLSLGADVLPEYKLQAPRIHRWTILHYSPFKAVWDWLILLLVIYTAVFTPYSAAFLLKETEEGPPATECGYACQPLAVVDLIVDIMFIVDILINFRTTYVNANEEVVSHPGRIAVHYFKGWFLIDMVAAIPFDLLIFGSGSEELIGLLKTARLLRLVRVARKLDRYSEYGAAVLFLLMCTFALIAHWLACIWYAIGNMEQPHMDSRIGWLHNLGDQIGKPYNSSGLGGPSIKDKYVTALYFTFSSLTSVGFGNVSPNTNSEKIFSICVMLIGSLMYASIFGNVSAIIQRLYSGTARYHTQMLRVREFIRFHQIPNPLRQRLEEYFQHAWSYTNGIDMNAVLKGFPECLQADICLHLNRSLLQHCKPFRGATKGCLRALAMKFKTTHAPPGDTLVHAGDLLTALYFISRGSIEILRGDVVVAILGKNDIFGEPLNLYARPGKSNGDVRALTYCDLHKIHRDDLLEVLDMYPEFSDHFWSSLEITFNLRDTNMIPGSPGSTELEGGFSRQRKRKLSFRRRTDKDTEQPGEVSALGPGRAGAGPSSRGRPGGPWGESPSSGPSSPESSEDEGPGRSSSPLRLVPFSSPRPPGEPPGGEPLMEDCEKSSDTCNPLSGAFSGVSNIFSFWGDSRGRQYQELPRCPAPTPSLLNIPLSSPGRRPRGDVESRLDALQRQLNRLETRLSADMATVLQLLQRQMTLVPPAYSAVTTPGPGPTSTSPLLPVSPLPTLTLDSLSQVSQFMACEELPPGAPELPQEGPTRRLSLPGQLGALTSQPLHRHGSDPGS
Sequence of Tyrosine-protein kinase JAK2 (Homo sapiens) (O60674 whole entry): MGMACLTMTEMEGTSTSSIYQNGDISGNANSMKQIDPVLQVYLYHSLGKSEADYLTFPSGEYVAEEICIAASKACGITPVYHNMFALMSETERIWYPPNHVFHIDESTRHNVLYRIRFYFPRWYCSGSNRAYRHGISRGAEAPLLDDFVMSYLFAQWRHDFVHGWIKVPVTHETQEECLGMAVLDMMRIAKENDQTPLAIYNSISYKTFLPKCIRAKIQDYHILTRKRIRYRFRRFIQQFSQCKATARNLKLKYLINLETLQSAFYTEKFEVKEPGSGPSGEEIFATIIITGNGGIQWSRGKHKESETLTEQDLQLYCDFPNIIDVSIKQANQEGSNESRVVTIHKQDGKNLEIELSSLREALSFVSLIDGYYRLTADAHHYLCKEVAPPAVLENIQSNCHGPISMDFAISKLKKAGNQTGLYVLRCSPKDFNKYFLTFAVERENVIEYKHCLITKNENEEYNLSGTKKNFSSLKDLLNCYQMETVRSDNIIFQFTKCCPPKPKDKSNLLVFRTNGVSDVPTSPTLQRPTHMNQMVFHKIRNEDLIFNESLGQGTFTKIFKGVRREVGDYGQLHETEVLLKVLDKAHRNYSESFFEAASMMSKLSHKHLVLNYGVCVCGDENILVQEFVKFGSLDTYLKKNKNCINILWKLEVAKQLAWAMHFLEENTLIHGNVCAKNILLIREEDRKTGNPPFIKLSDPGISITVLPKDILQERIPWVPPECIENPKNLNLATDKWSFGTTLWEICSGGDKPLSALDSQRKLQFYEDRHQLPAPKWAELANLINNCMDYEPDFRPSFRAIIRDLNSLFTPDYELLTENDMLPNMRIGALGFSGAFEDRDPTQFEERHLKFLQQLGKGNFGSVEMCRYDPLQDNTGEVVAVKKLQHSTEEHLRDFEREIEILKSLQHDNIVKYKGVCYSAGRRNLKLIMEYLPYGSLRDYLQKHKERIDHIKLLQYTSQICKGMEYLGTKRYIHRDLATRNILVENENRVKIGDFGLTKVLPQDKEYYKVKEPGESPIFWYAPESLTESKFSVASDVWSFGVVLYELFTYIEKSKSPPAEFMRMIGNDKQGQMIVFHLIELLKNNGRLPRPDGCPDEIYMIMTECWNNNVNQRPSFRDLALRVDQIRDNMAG

Cc1nn(C)cc1-c1nc2c(N3CCN(Cc4ccc(Cl)cc4)CC3)c(Cl)cnc2[nH]1 [MOBINITINIB]
inhibition [1]: 1.3%
inhibition [2]: 0.3%
Activity (MV4-11 [3]): Active
Activity (Mus musculus): Non-toxic
TGI (MV4-11 [4]): Dose-dependent effect
logD [5]: 3.84
clearance [6]: 0.95 mL/min
AUC(0-inf) [7]: 3.75 µM·h
IC50 (Cytochrome P450 1A2): > 10 µM
IC50 [8]: > 25 µM
metabolised at 0.5 h [9]: 10%
